Results as given in PMC4180826 (Scientific Reports, 2014).

What was measured:
[1] = target: probe 1 (terpyridine-Fe (II) complex of the Gd (III)-DOTA peptide 1, a modified substance P); test: other fluorescence titration
[2] = target: probe 1 (terpyridine-Fe (II) complex of the Gd (III)-DOTA peptide 1, a modified substance P); test: T1 relaxation rate
[3] = target: probe 1 (terpyridine-Fe (II) complex of the Gd (III)-DOTA peptide 1, a modified substance P); test: fluorescence polarisation
[4] = "under the same conditions"; cited from earlier work
Fe = assay type: binding; conditions: until molar ratio Fe (II) to peptide 1 of 1:1; peptide 1 10.0 μM; TBS pH 7.4
[5] = Transmission electron microscopy, aggregation and disaggregation; assay type: physicochemical
Procedure, shortened: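 Droplets of the peptide, the test compound, or the test compound bound to NK1R at 1:1 molar ratio were placed on carbon-coated holey grids. The NK1R sample alone was negatively stained with sodium phosphotungstate and dried at room temperature for 12 h before TEM imaging.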

[6] = Relaxivity r1, 0.5 T MR system; assay type: physicochemical; conditions: TBS pH 7.4, 50.0 mM Tris, 50.0 mM NaCl, 37 °C, 1-100 μM, inversion recovery, slope of 1/T1 versus concentration

With “neurokinin-1 receptor (NK1R), recombinant” the fold increase of the fluorescence intensity of probe 1 at 610 nm [1] was 3 fold, the stoichiometry N [2] was 1 probe 1:NK1R and the Kd [3] was 2300 nM.

In the case of `O=C([O-])CN(CCN(CC(=O)[O-])CC(=O)O)CCN(CC(=O)[O-])CC(=O)O.[Gd+3]` [Gd-(DTPA)], the “relaxivity r1, clinical contrast agents” value [4] is listed as 4.6 mM⁻¹ s⁻¹.

For `CC(O)CN1CCN(CC(=O)[O-])CCN(CC(=O)[O-])CCN(CC(=O)[O-])CC1.[Gd+3]` (stereo not shown) [Gd-(HP-DO3A)], the “relaxivity r1, clinical contrast agents” value [4] is listed as 4.3 mM⁻¹ s⁻¹.

With “MLGFFQQPKPRKKKKKK(Tpy)K(Tpy)KK(Dye)DOTA [peptide 1]” the “fluorescence at 610 nm upon addition of Fe (II) ions” value (Fe) was “decreased”, the “length (TEM)” value ([5]; nanofibers, peptide 1 alone, 10.0 μM in TBS pH 7.4) was “several hundred nm” and the “diameter (TEM)” value ([5]; threadlike network of nanofibers, peptide 1 alone, 10.0 μM in TBS pH 7.4) was “approximately 3.5 nm”. The “relaxivity r1” value [6] was 11.8 mM⁻¹ s⁻¹.

B1: NK1R: recombinant NK1R (TACR1) expressed in Rosetta (DE3), purified using nickel affinity chromatography (protein)
chain: MDNVLPVDSDLSPNISTNTSEPNQFVQPAWQIVLWAAAYTVIVVTSVVGNVVVMWIILAHKRMRTVTNYFLVNLAFAEASMAAFNTVVNFTYAVHNEWYYGLFYCKFHNFFPIAAVFASIYSMTAVAFDRYMAIIHPLQPRLSATATKVVICVIWVLALLLAFPQGYYSTTETMPSRVVCMIEWPEHPNKIYEKVYHICVTVLIYFLPLLVIGYAYTVVGITLWASEIPGDSSDRYHEQVSAKRKVVKMMIVVVCTFAICWLPFHIFFLLPYINPDLYLKKFIQQVYLAIMWLAMSSTMYNPIIYCCLNDRFRLGFKHAFRCCPFISAGDYEGLEMKSTRYLQTQGSVYKVSRLETTISTVVGAHEEEPEDGPKATPSSLDLTSNCSSRSDSKTMTESFSFSSNVLS
For B1, the “diameter (TEM)” value ([5]; NK1R multimers, 1.0 μM, stained with sodium phosphotungstate 2.0 wt%, TBS pH 7.4) was “approximately 3.8 nm”.
